# Assay outcomes: PubChem, several laboratories
# This is a sample that favours compounds with a hit; in the whole collection about 2.2% have one here.
# UBC13 polyUb – UBC13 polyubiquitin chain formation inhibitors, primary screen, biochemical, TR-FRET, uHTS | Ubiquitin-conjugating enzyme E2 N (Homo sapiens), P61088 | 330,000 compounds, 0.47% hits | inhibition, % at 20 µM; in the data active = inhibition above about 45%, passing the limit was not always enough
# Target sequence (P61088 whole entry, looked up): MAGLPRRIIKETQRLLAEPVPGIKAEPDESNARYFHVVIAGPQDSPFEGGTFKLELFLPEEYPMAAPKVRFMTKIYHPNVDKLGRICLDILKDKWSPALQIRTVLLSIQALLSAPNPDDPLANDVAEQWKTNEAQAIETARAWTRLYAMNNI
# PAD4 inh – human PAD4 inhibitors, primary screen, biochemical, fluorescence polarization, 1536-well format; inhibition, % at 6.36 µM; 330,000 compounds, 0.41% hits; recombinant PAD4, RCA probe fluorescence polarization; Protein-arginine deiminase type-4 (Homo sapiens), Q9UM07;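 active = percent inhibition above a cutoff equal to the mean of all tested compounds plus 3 SD, cut at about 15% in these data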;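 also: 0% = PAD4 with RCA probe and DMSO and 100% = probe without PAD4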
# GSTO1 inh – inhibitors of recombinant GSTO1, primary screen, counter-screen for RBBP9 inhibitor project, biochemical, fluorescence polarization. activity-based probe fluorescence polarization. inhibition, % at 5.96 µM. 300,000 compounds, 1.1% hits. AID 1974, 2009;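 active = inhibition above the campaign mean inhibition plus 3 SD, cut at about 35% in these data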;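 also: 0% = GSTO1-1 with DMSO and 100% = wells lacking GSTO1-1 enzyme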
# SUMO HTRF inh – inhibitors of in vitro SUMOylation cascade, primary screen, biochemical, HTRF, uHTS | SUMO-conjugating enzyme UBC9 (Homo sapiens), P63279 | HTRF SUMOylation assay, SAE1/SAE2 + UBC9 | inhibition, % at 35 µM | 290,000 compounds, 0.36% hits; in the data active = inhibition above about 50%, passing the limit was not always enough
# Target sequence (P63279 whole entry, looked up): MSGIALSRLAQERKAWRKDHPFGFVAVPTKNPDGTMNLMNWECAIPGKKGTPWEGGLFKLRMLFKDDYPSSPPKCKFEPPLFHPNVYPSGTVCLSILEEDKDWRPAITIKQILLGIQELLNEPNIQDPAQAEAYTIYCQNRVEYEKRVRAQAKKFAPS
# Rin1 Abl inh – inhibitors of Rin1-Abl protein binding, primary screen, biochemical, TR-FRET; Tyrosine-protein kinase ABL1 (Homo sapiens) + Ras and Rab interactor 1 (Homo sapiens), …; inhibition, % at 7.35 µM; 360,000 compounds, 0.4% hits; AID 588664, 2011; in the data active = inhibition above about 5%, passing the limit was not always enough
# Apaf-1 inh – inhibitors of human Apaf-1 apoptosome, primary screen, biochemical, DEVD-Rh110 fluorescence, uHTS; reconstituted apoptosome caspase-3 activity; inhibition, % at 20 µM; 330,000 compounds, 0.71% hits; active = inhibition of at least 40% at 20 µM;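 also: plate controls were DMSO wells for no effect and DEVD-CHO caspase inhibitor wells for full effect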
#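 Material: reconstituted apoptosome with Apaf-1, cytochrome c, caspase-9, procaspase-3, dATP. Technique: Rh110 fluorescence intensity. Buffer or medium: pH 7.5 Hepes buffer with CHAPS, BSA, DTT. Times: 30 min plus 50 min, RT.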
# Casp3 counter – CASP3 inhibitor validation, counterassay for project on UBE2N polyubiquitination blockers, biochemical, one dose; shares compounds with UBC13 polyUb; Recombinant caspase-3, Caspase-Glo 3/7 luminescence, 60 min; inhibition, % at 20 µM; 1,400 compounds, 4% hits; AID 488856, 2010;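 active = mean inhibition across replicates above about 26%, limit read from the data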;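 also: plate controls were DMSO with caspase-3 for no effect and DMSO wells lacking enzyme for full effect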
# Target sequence (P42574 whole entry, looked up): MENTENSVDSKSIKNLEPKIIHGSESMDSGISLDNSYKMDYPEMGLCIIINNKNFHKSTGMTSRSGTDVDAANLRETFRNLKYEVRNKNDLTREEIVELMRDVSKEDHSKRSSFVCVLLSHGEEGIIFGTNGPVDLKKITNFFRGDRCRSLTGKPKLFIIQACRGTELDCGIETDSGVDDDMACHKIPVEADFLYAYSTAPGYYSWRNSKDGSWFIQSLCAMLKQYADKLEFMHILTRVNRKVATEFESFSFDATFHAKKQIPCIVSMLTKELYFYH
# UBC13 conf – UBC13 polyubiquitination inhibitors, single-point retest, confirmation, biochemical, TR-FRET, single concentration. AID 488859, 2010. shares compounds with UBC13 polyUb. 1,400 compounds, 68% hits. inhibition, % at 10 µM; in the data active = inhibition above about 45%
# Apaf-1 inh conf2 – Apaf-1 inhibitors, single-dose retest, confirmation, biochemical, fluorescence, DEVD-Rh110, 20 µM | shares compounds with Apaf-1 inh | reconstituted apoptosome, caspase-3 DEVD-Rh110 fluorescence | inhibition, % at 20 µM | 1,800 compounds, 25% hits | AID 504614, 2011;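 active = mean inhibition of at least 40% at 20 µM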;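 also: plate controls were DMSO wells for no effect and DEVD-CHO caspase inhibitor control wells for full effect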
# Rh110 interf inh – Rh110 fluorescence interference by putative Apaf-1 inhibitors, confirmation, artefact control for Apaf-1 inhibitor project, biochemical, 20 µM; shares compounds with Apaf-1 inh; quenched caspase reaction; activation (fluorescence interference), % at 20 µM; 1,800 tested, under 10 active; AID 504615, 2011;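 active = signal rise of 40% or more at 20 µM, treated as a fluorescence artifact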
# Fluor interf inh – fluorescence interference of Apaf-1 inhibitor hits, dose response, artefact control for Apaf-1 inhibitor project | fluorescence interference counterscreen, Apaf-1 assay format | AID 588538, 2011 | 460 tested, under 10 active | IC50, µM | shares compounds with Apaf-1 inh; call rule not given here
# * hit, by the source's call; / = no result given.
SMILES,UBC13 polyUb,PAD4 inh,GSTO1 inh,SUMO HTRF inh,Rin1 Abl inh,Apaf-1 inh,Casp3 counter,UBC13 conf,Apaf-1 inh conf2,Rh110 interf inh,others
CCOc1cccc2sc(N(CCCN(C)C)C(=O)c3ccc(S(=O)(=O)N(C)Cc4ccccc4)cc3)nc12,76*,5,3,14,-1,62*,2,111*,27,11,
Cc1c(CCOC(=O)CC23CC4CC(CC(C4)C2)C3)sc[n+]1CC(=O)c1ccc(Br)cc1,47*,-5,-9,-5,-2,49*,2,69*,32,16,
CCN1C(=O)CC(c2ccccc2)N(C2CCCC2)c2nc(Nc3ccc(C(=O)NC4CCN(C)CC4)cc3OC)ncc21 (configuration not stated),61*,0,/,/,10*,70*,1,41,23,7,
COC(=O)c1ccccc1NC(=O)C/C(C)=N/NC(=O)Cc1ccc(Cl)cc1,6,5,15,-3,6,7,/,/,/,/,
CCCc1c(C(=O)N/N=C(\C)c2ccc(CC(C)C)cc2)nnn1-c1nonc1N,/,/,/,/,0,/,/,/,/,/,
COc1cccc(-c2sc3ccccc3c2-c2ccc(OCCN3CCCC3)cc2)c1,84*,0,/,/,-1,71*,-4,68*,25,14,
Nc1cc(-c2ccc(OC(F)(F)F)cc2)nn1-c1ccc(Cl)c(Cl)c1,-12,1,1,-1,0,30,/,/,/,/,
COc1ccc(CNc2ccncc2)c(OC)c1OC,/,/,/,/,2,/,/,/,/,/,
C#CCOCCOCCOCCNc1nc(N2CCN(C(=O)CCCCCCCCCCNC(=O)[C@H](CCCCN)n3cc(C)nn3)CC2)nc(N2CCN(C(=O)CCCCCCCCCCNC(=O)[C@H](CCCN=C(N)N)n3cc(C[C@@H](C)CC)nn3)CC2)n1,123*,-10,-5,/,/,75*,-3,127*,57*,4,Fluor interf inh=>100
CCOC(=O)C1(CC2CC2)CCN(Cc2cn[nH]c2-c2ccccc2)CC1,8,0,9,7,4,2,/,/,/,/,
Cc1ccc(-c2csc3nc4c5ccccc5c(NCCCN(C)C)nn4c(=O)c23)cc1,97*,-6,-12,20,-1,42*,1,100*,58*,12,Fluor interf inh=>100
Cc1ccc(NC(=O)COC(=O)CCc2c[nH]c3ccccc23)c(C)c1,7,1,/,/,4,2,/,/,/,/,
COc1cc2nc(N3CCNCC3)nc(N)c2cc1OC,107*,6,4,9,8.2*,61*,-1,118*,66*,4,Fluor interf inh=>100
Cc1cc(CN2CCC(N3CCC(C(=O)NC4CC4)CC3)CC2)cc(C)c1O,0,-6,19,-6,0,11,/,/,/,/,
COc1cc(-c2csc(C)n2)ccc1O,-8,2,0,8,-9,1,/,/,/,/,
COc1cccc(-c2sc3ccccc3c2-c2ccc(OCCN3CCCCC3)cc2)c1,69*,-3,/,/,1,64*,-2,62*,8,14,
CC1(C(=O)NS(=O)(=O)c2cccc(C#N)c2)CCN1C(=O)c1ccccc1 (configuration not stated),/,/,/,/,0,/,/,/,/,/,
CCn1ncc([N+](=O)[O-])c1C(=O)Nc1ccc(C)c(C)c1,-1,-2,5,-8,2,-2,/,/,/,/,
CCOC(=O)C1=C(c2ccccc2)NC(N)=NC1c1ccc(OCc2ccc(Cl)cc2)c(OC)c1 (configuration not stated),49*,-1,-4,-24,-2,58*,6,87*,64*,6,Fluor interf inh=>100
CCc1ccccc1NC(=O)Cn1nnc(C(=O)NCc2cccc(OC)c2)c1N,7,1,-4,10,4,-10,/,/,/,/,
c1ccc(C2(CN3CCNC[C@H]3Cc3cccc4ccccc34)CC2)cc1,59*,-4,0,/,2,53*,2,48*,2,5,
CNC(=O)CSc1nnc(-c2cccnc2)n1-c1ccc(C)cc1,6,0,4,10,2,2,/,/,/,/,
CN1Cc2c(N3CCOCC3)nc3sc(C(=O)c4ccc(Br)cc4)c(N)c3c2CC1(C)C,51*,-2,-5,-10,-3,56*,0,85*,62*,5,Fluor interf inh=>100
C#CCOCCOCCOCCNc1nc(N2CCN(C(=O)CCCCCCCCCCNC(=O)[C@@H](CCSC)n3cc(CCO)nn3)CC2)nc(N2CCN(C(=O)CCCCCCCCCCNC(=O)[C@H](CCC(=O)O)n3cc(CCCCCN)nn3)CC2)n1,102*,3,-7,/,3,62*,0,77*,21,1,
CCCCc1oc2ccccc2c1C(=O)c1cc(I)c(OCCN(CC)CC)c(I)c1,68*,-5,-2,2,-1,53*,0,58*,6,13,
Cc1cn([C@@H](CCCCNC(=O)OC(C)(C)C)C(=O)NCCCCCCCCCCC(=O)N2CCN(C(=O)OC(C)(C)C)CC2)nn1,14,-3,-1,/,6,17,/,/,/,/,
Cc1sc2ncnc(N3CCC(C(=O)N(CC(C)C)c4nc5ccccc5s4)CC3)c2c1C,-6,-3,-7,/,0,17,/,/,/,/,
COc1cc(/C=C/c2cc[n+](C)cc2)ccc1OCC(=O)Nc1ccc(Cl)c(Cl)c1,103*,-2,0,35,-1,73*,-1,116*,46*,6,Fluor interf inh=>100
